Measured values taken from ChEMBL document CHEMBL3352730, “Synthesis and effects on cell viability of flavonols and 3-methyl ether derivatives on human leukemia cells” (Eur J Med Chem, 2014).
Active and inactive are the calls of the source. The rule behind the calls is not given here.

Key:
MOLT-3 [1] = test: Reduction in Bid expression in human MOLT3 cells by Western blotting method; type: functional, cell-based
Outline: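 Cells (HL-60, Molt-3 or U937) were incubated with increasing concentrations of compound and harvested at 24 h. Cell lysates were then immunoblotted for Bid and other Bcl-2 family members.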

U-937 [2] = test: Induction of cell cycle arrest in human U937 cells assessed as accumulation at G2/M phase at 10 uM after 48 hrs by propidium iodide staining based flow cytometry (reference value: 19.1 +/- 1.1%); type: functional
HL-60 [3] = test: Induction of apoptosis in human HL60 cells assessed as increase in caspase 9 activity using LEHD-pNA substrate at 10 uM after 24 hrs; type: functional
Outline: (§1)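 Cells were given 10 µM for 24 h. Lysates were assayed for cleavage of DEVD-pNA (caspase-3/7), IETD-pNA (caspase-8) and LEHD-pNA (caspase-9). Results are expressed as fold over control, from three independent experiments in triplicate.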

HL-60 [4] = test: Induction of apoptosis in human HL60 cells assessed as increase in caspase 3/7 activity DEVD-pNA substrate at 10 uM after 24 hrs; type: functional; outline: as §1
HL-60 [5] = test: Induction of apoptosis in human HL60 cells assessed as pro-caspase-8 cleavage by Western blotting method; type: functional, cell-based
Outline: (§2)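 Cells were exposed to a range of compound concentrations and harvested at 24 h. Lysates were immunoblotted for caspase proforms and cleaved forms, and for Bcl-2 family proteins.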

U-937 [6] = test: Induction of cell cycle arrest in human U937 cells assessed as accumulation at S phase at 3 uM after 12 hrs by propidium iodide staining based flow cytometry (reference value: 20.5 +/- 0.8%); type: functional
U-937 [7] = test: Induction of cell cycle arrest in human U937 cells assessed as accumulation at G2/M phase at 3 uM after 12 hrs by propidium iodide staining based flow cytometry (reference value: 24.2 +/- 1.2%); type: functional
HL-60 [8] = test: Induction of cell cycle arrest in human HL60 cells assessed as accumulation at subG1 phase at 10 uM after 12 hrs by propidium iodide staining based flow cytometry (reference value: 6.1 +/- 0.5%); type: functional
MOLT-3 [9] = test: Induction of apoptosis in human MOLT3 cells assessed as pro-caspase-9 cleavage by Western blotting method; type: functional, cell-based; outline: as §2
HL-60 [10] = test: Induction of apoptosis in human HL60 cells in presence of p38MAPK inhibitor SB203580 after 24 hrs by propidium iodide staining based flow cytometry; type: functional, cell-based
HL-60 [11] = test: Induction of cell cycle arrest in human HL60 cells assessed as accumulation at G2/M phase at 1 uM after 12 hrs by propidium iodide staining based flow cytometry (reference value: 18.5 +/- 0.5%); type: functional
HL-60 [12] = test: Induction of cell cycle arrest in human HL60 cells assessed as accumulation at G2/M phase at 10 uM after 48 hrs by propidium iodide staining based flow cytometry (reference value: 17.9 +/- 0.7%); type: functional
U-937 [13] = test: Induction of cell cycle arrest in human U937 cells assessed as accumulation at G2/M phase at 10 uM after 24 hrs by propidium iodide staining based flow cytometry (reference value: 22.8 +/- 1.6%); type: functional
U-937 [14] = test: Induction of cell cycle arrest in human U937 cells assessed as accumulation at S phase at 1 uM after 12 hrs by propidium iodide staining based flow cytometry (reference value: 20.5 +/- 0.8%); type: functional
U-937 [15] = test: Induction of cell cycle arrest in human U937 cells assessed as accumulation at S phase at 1 uM after 48 hrs by propidium iodide staining based flow cytometry (reference value: 18.9 +/- 0.2%); type: functional
U-937 [16] = test: Induction of cell cycle arrest in human U937 cells assessed as accumulation at S phase at 3 uM after 48 hrs by propidium iodide staining based flow cytometry (reference value: 18.9 +/- 0.2%); type: functional
U-937 [17] = test: Cytotoxicity against human U937 cells at 30 uM incubated for 24 hrs followed of 0.5 ug/mL TRAIL exposure for 24 hrs by MTT assay; type: functional, cell-based
Outline: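 U937 cells, MTT viability read-out. One arm received TRAIL at 0.5 µg/mL together with compound at 30 µM for 48 h. The other arm had compound for 24 h, then TRAIL for 24 h. Three independent experiments, each in triplicate.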

U-937 [18] = test: Induction of cell cycle arrest in human U937 cells assessed as accumulation at G2/M phase at 10 uM after 12 hrs by propidium iodide staining based flow cytometry (reference value: 24.2 +/- 1.2%); type: functional
U-937 [19] = test: Induction of cell cycle arrest in human U937 cells assessed as accumulation at S phase at 1 uM after 24 hrs by propidium iodide staining based flow cytometry (reference value: 18.6 +/- 0.3%); type: functional
U-937 [20] = test: Induction of cell cycle arrest in human U937 cells assessed as accumulation at G1 phase at 10 uM after 12 hrs by propidium iodide staining based flow cytometry (reference value: 45.8 +/- 0.8%); type: functional
U-937 [21] = test: Induction of cell cycle arrest in human U937 cells assessed as accumulation at G2/M phase at 1 uM after 24 hrs by propidium iodide staining based flow cytometry (reference value: 22.8 +/- 1.6%); type: functional
[22] = target: MAP kinase p38 (Homo sapiens) (UniProt O15264+Q15759+Q16539+P53778); test: Increase in p38 MAPK phosphorylation in human HL60 cells at 10 to 30 uM after 2 to 6 hrs by Western blotting method; type: cell-based; conditions: HL-60
Outline: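 HL-60 cells were incubated for a time course. Extracts were immunoblotted with phospho-specific antibodies for ERK 1/2, JNK/SAPK and p38MAPK. Membranes were then stripped and reprobed for the total kinases as loading controls.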

HL-60 [23] = test: Induction of cell cycle arrest in human HL60 cells assessed as accumulation at S phase at 1 uM after 48 hrs by propidium iodide staining based flow cytometry (reference value: 15.3 +/- 0.1%); type: functional
U-937 [24] = test: Induction of apoptosis in human U937 cells assessed as pro-caspase-9 cleavage by Western blotting method; type: functional, cell-based
Outline: (§3)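 U937 cells exposed to increasing concentrations of the flavonol and harvested at 24 h. Lysates were immunoblotted with antibodies that detect both the pro-caspases and their cleaved forms.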

U-937 [25] = test: Induction of apoptosis in human U937 cells assessed as pro-caspase-8 cleavage by Western blotting method; type: functional, cell-based; outline: as §3
U-937 [26] = test: Induction of apoptosis in human U937 cells assessed as pro-caspase-3 cleavage by Western blotting method; type: functional, cell-based; outline: as §2
U-937 [27] = test: Induction of apoptosis in human U937 cells assessed as pro-caspase-7 cleavage by Western blotting method; type: functional, cell-based; outline: as §3
HL-60 [28] = test: Induction of apoptosis in human HL60 cells assessed as pro-caspase-9 processing at 3 and 10 uM after 6 to 24 hrs by immunoblotting method; type: functional, cell-based
Outline: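 Kinetic and dose-response immunoblots. Cells were treated, harvested at the indicated times, and probed with antibodies that detect both procaspase-8/-9 and their cleaved fragments.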

HL-60 [29] = test: Induction of cell cycle arrest in human HL60 cells assessed as accumulation at S phase at 3 uM after 48 hrs by propidium iodide staining based flow cytometry (reference value: 15.3 +/- 0.1%); type: functional
U-937 [30] = test: Induction of cell cycle arrest in human U937 cells assessed as accumulation at G1 phase at 1 uM after 12 hrs by propidium iodide staining based flow cytometry (reference value: 45.8 +/- 0.8%); type: functional

Activity [22]: Active
Compound: O=c1c(O)c(-c2ccc(Br)cc2)oc2ccccc12
Activity (MOLT-3 [1]): Active
Activity (U-937 [2]): 7%
fold change (FC) (HL-60 [3]): 1.8
fold change (FC) (HL-60 [4]): 4.5
Activity (HL-60 [5]): Active
Activity (U-937 [6]): 22.4%
Activity (U-937 [7]): 23.9%
Activity (HL-60 [8]): 8.9%
Activity (MOLT-3 [9]): Active
Activity (HL-60 [10]): Active
Activity (HL-60 [11]): 19.4%
Activity (HL-60 [12]): 5.5%
Activity (U-937 [13]): 18.7%
Activity (U-937 [14]): 21.5%
Activity (U-937 [15]): 19.6%
Activity (U-937 [16]): 21.2%
Activity (U-937 [17]): Active
Activity (U-937 [18]): 19.6%
Activity (U-937 [19]): 18.9%
Activity (U-937 [20]): 47.6%
Activity (U-937 [21]): 25.2%
Activity (HL-60 [23]): 15.5%
Activity (U-937 [24]): Active
Activity (U-937 [25]): Active
Activity (U-937 [26]): inactive
Activity (U-937 [27]): Active
Activity (HL-60 [28]): Active
Activity (HL-60 [29]): 22.1%
Activity (U-937 [30]): 45.8%
